Measurements taken from ChEMBL document CHEMBL2034859, “Simple, fast and efficient synthesis of β-keto esters from the esters of heteroaryl compounds, its antimicrobial study and cytotoxicity towards various cancer cell lines” (Bioorg Med Chem Lett, 2012).
≈ marks a conversion by molar mass, not a printed value.

How the values were obtained:
[1] = tested on: Klebsiella pneumoniae; experiment: Antibacterial activity against Klebsiella pneumoniae after 24 hrs by disc diffusion method; assay type: functional
Outline: (§1)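 Disc diffusion susceptibility test. The Klebsiella pneumoniae strain was a recultured isolate, not an ATCC stock.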

[2] = tested on: Talaromyces marneffei; experiment: Antifungal activity against Penicillium marneffei after 3 to 4 days by disc diffusion method; assay type: functional
[3] = tested on: Trichophyton mentagrophytes; experiment: Antifungal activity against Trichophyton mentagrophytes after 3 to 4 days; assay type: functional
Outline: (§2)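 Compounds were dissolved in DMSO and tested by serial plate dilution. Activity was read as the diameter of the inhibition zone, with ciclopiroxolamine as the reference standard. Penicillium marneffei and Trichophyton mentagrophytes were recultured isolates.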

[4] = tested on: PANC-1; experiment: Cytotoxicity against human PANC1 cells at 10 uM after 48 hrs by WST-1 assay; assay type: functional
Outline: (§3)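 Cells from ATCC, grown in DMEM with 10% heat-inactivated FBS at 37 °C in humidified 5% CO2. Log-phase cells seeded at 5 × 10^3 cells/well and left to recover overnight, then exposed to varying compound concentrations for 48 h. Controls received medium with 0.2% DMSO vehicle. CCK-8 ([…]) reagent added at 5 µL/well for 2 h, then absorbance read.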

[5] = tested on: ACHN; experiment: Cytotoxicity against human ACHN cells at 10 uM after 48 hrs by WST-1 assay; assay type: functional
Outline: (§4)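 Cells from ATCC were grown in DMEM with 10% heat-inactivated FBS at 37 °C in 5% CO2. Log-phase cells were seeded at 5 × 10^3 per well and left to recover overnight. They were then exposed to a range of compound concentrations for 48 h, with 0.2% DMSO as the vehicle control. CCK-8 (WST) reagent was added for 2 h and absorbance was measured.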

[6] = tested on: Aspergillus fumigatus; experiment: Antifungal activity against Aspergillus fumigatus NCIM 902 after 3 to 4 days; assay type: functional; outline: as §2
[7] = tested on: Staphylococcus aureus; experiment: Antibacterial activity against Staphylococcus aureus ATCC 25923 after 24 hrs; assay type: functional; details: ATCC 25923, 24 h
[8] = tested on: Trichophyton mentagrophytes; experiment: Antifungal activity against Trichophyton mentagrophytes after 3 to 4 days by disc diffusion method; assay type: functional
[9] = tested on: Calu-1; experiment: Cytotoxicity against human Calu1 cells at 10 uM after 48 hrs by WST-1 assay; assay type: functional; outline: as §4
[10] = tested on: NCI-H460; experiment: Cytotoxicity against human NCI-H460 cells at 10 uM after 48 hrs by WST-1 assay; assay type: functional; outline: as §3
[11] = tested on: Aspergillus flavus; experiment: Antifungal activity against Aspergillus flavus NCIM 524 after 3 to 4 days by serial plate dilution method
[12] = tested on: Pseudomonas aeruginosa; experiment: Antibacterial activity against Pseudomonas aeruginosa ATCC 27853 after 24 hrs by disc diffusion method; assay type: functional; outline: as §1
[13] = tested on: Staphylococcus aureus; experiment: Antibacterial activity against Staphylococcus aureus ATCC 25923 after 24 hrs by disc diffusion method; assay type: functional; outline: as §1
[14] = tested on: Escherichia coli; experiment: Antibacterial activity against Escherichia coli ATCC 25922 after 24 hrs; assay type: functional; details: ATCC 25922, 24 h
[15] = tested on: Escherichia coli; experiment: Antibacterial activity against Escherichia coli ATCC 25922 after 24 hrs by disc diffusion method; assay type: functional; outline: as §1
[16] = tested on: Klebsiella pneumoniae; experiment: Antibacterial activity against Klebsiella pneumoniae after 24 hrs; assay type: functional
[17] = tested on: Pseudomonas aeruginosa; experiment: Antibacterial activity against Pseudomonas aeruginosa ATCC 27853 after 24 hrs; assay type: functional; details: ATCC 27853, 24 h
[18] = tested on: HCT-116; experiment: Cytotoxicity against human HCT116 cells at 10 uM after 48 hrs by WST-1 assay; assay type: functional; outline: as §4
[19] = tested on: Aspergillus fumigatus; experiment: Antifungal activity against Aspergillus fumigatus NCIM 902 after 3 to 4 days by disc diffusion method; assay type: functional
[20] = tested on: Aspergillus flavus; experiment: Antifungal activity against Aspergillus flavus NCIM 524 after 3 to 4 days; assay type: functional
[21] = tested on: Talaromyces marneffei; experiment: Antifungal activity against Penicillium marneffei after 3 to 4 days; assay type: functional

SMILES: CCOC(=O)CC(=O)c1cnc(Cl)cn1
- inhibition zone (IZ) [1]: 20 mm
- inhibition zone (IZ) [2]: 24 mm
- MIC [3]: 6.25 µg/mL (≈ 27.3 µM)
- Activity [4]: 14%
- Activity [5]: 30%
- MIC [6]: 6.25 µg/mL (≈ 27.3 µM)
- MIC [7]: 6.25 µg/mL (≈ 27.3 µM)
- inhibition zone (IZ) [8]: 25 mm
- Activity [9]: 31%
- Activity [10]: 34%
- inhibition zone (IZ) [11]: 22 mm
- inhibition zone (IZ) [12]: 21 mm
- inhibition zone (IZ) [13]: 23 mm
- MIC [14]: 6.25 µg/mL (≈ 27.3 µM)
- inhibition zone (IZ) [15]: 24 mm
- MIC [16]: 6.25 µg/mL (≈ 27.3 µM)
- MIC [17]: 6.25 µg/mL (≈ 27.3 µM)
- Activity [18]: 40%
- inhibition zone (IZ) [19]: 26 mm
- MIC [20]: 6.25 µg/mL (≈ 27.3 µM)
- MIC [21]: 6.25 µg/mL (≈ 27.3 µM)

SMILES: CCOC(=O)CC(=O)c1cc2ccccc2cn1
- inhibition zone (IZ) [1]: 23 mm
- inhibition zone (IZ) [2]: 25 mm
- MIC [3]: 6.25 µg/mL (≈ 25.7 µM)
- Activity [4]: 23%
- Activity [5]: 30%
- MIC [6]: 6.25 µg/mL (≈ 25.7 µM)
- MIC [7]: 12.5 µg/mL (≈ 51.4 µM)
- inhibition zone (IZ) [8]: 23 mm
- Activity [9]: 21%
- Activity [10]: 17%
- inhibition zone (IZ) [11]: 27 mm
- inhibition zone (IZ) [12]: 22 mm
- inhibition zone (IZ) [13]: 16 mm
- MIC [14]: 12.5 µg/mL (≈ 51.4 µM)
- inhibition zone (IZ) [15]: 19 mm
- MIC [16]: 12.5 µg/mL (≈ 51.4 µM)
- MIC [17]: 12.5 µg/mL (≈ 51.4 µM)
- Activity [18]: 29%
- inhibition zone (IZ) [19]: 23 mm
- MIC [20]: 6.25 µg/mL (≈ 25.7 µM)
- MIC [21]: 6.25 µg/mL (≈ 25.7 µM)

SMILES: CCOC(=O)CC(=O)c1ncccn1
- inhibition zone (IZ) [1]: 23 mm
- inhibition zone (IZ) [2]: 17 mm
- MIC [3]: 12.5 µg/mL (≈ 64.4 µM)
- Activity [4]: 37%
- Activity [5]: 10%
- MIC [6]: 12.5 µg/mL (≈ 64.4 µM)
- MIC [7]: 6.25 µg/mL (≈ 32.2 µM)
- inhibition zone (IZ) [8]: 18 mm
- Activity [9]: 17%
- Activity [10]: 20%
- inhibition zone (IZ) [11]: 22 mm
- inhibition zone (IZ) [12]: 22 mm
- inhibition zone (IZ) [13]: 22 mm
- MIC [14]: 6.25 µg/mL (≈ 32.2 µM)
- inhibition zone (IZ) [15]: 24 mm
- MIC [16]: 6.25 µg/mL (≈ 32.2 µM)
- MIC [17]: 6.25 µg/mL (≈ 32.2 µM)
- Activity [18]: 23%
- inhibition zone (IZ) [19]: 25 mm
- MIC [20]: 12.5 µg/mL (≈ 64.4 µM)
- MIC [21]: 12.5 µg/mL (≈ 64.4 µM)
